Screening results as filed in PubChem BioAssay.
The list is not random: actives were taken first. Their share in the collection is about 3.5%.
RGS4 act: potentiators or activators of RGS4 | HEK293 M3R/inducible RGS4, carbachol calcium flux Fluo4; stronger effect = lower value | B-score at 10 µM | hit rate 0.92% among 310,000 | AID 463111;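 active = B-score of the integrated calcium signal more than 4 SD below the library mean, with starting fluorescence not abnormally high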;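 also: negative B-score means reduced calcium response which marks RGS4 activation or potentiation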
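Detection: kinetic calcium fluorescence imaging with Fluo4-AM dye, 2 µM / Material: HEK293 cells with stable M3R and inducible RGS4 / Schedule: recording 10 s baseline at 1 Hz, 100 s post-agonist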
MrgX1 antag: human MrgX1 receptor antagonism, primary screen | Q96LB2 | MRGX1-HEK293 calcium flux, Fluo-4, BAM8-22 antagonism; stronger effect = lower value | B-score at 10 µM | hit rate 1.3% among 310,000;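 active = calcium-response B-score plate-corrected more than 3 library SD below zero, starting fluorescence within 5 deviations, no agonist response on first addition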;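 also: peak minus trough fluorescence over baseline after final BAM8-22 challenge near maximal dose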
Target sequence (Q96LB2 whole entry, looked up): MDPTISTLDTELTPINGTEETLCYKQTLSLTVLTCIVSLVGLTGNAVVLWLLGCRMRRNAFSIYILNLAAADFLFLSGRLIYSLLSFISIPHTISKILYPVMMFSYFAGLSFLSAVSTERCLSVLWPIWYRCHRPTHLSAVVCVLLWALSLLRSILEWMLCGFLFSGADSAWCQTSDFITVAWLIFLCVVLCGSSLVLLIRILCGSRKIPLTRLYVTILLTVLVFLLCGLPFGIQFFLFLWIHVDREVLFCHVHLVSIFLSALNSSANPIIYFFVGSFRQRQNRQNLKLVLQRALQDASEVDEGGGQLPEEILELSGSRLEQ
MrgX1 PAM: allosterically activates human MrgX1 receptor signaling; Q96LB2; MrgX1-HEK293, Fluo-4 calcium flux, FDSS; stronger effect = higher value; B-score at 10 µM; hit rate 0.63% among 310,000; AID 588675;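 active = plate-corrected calcium response at least 3 library SD above typical, normal starting fluorescence, not activating the receptor alone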;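 also: compound read alongside a low EC10 to EC30 dose of BAM8-22 agonist; peak minus trough fluorescence over baseline measured at the second addition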
RGS4 block: inhibitors of human RGS4. B-score at 10 µM. hit rate 0.45% among 310,000. P49798. HEK293 M3R/RGS4 inducible, Fluo-4 calcium flux; stronger effect = higher value; triggered by carbachol at its EC20;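 active = B-score, a plate-corrected calcium signal, over three deviations above library mean, with baseline fluorescence within five deviations of library mean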;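 also: RGS4 expression induced by doxycycline in cells with stable M3 receptor; B-score is computed from the integrated fluorescence ratio over baseline after carbachol; higher B-score means a larger calcium signal and so more RGS4 inhibition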
Target sequence (P49798 whole entry, looked up): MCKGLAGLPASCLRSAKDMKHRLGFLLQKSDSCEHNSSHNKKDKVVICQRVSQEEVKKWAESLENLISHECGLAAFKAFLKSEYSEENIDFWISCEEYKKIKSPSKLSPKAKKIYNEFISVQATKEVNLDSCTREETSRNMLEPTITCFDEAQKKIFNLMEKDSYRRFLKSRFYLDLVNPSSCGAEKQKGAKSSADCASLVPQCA
MrgX1 ag: agonists of human MrgX1 receptor; B-score at 10 µM; hit rate 0.44% among 310,000; MrgX1-HEK293 cells, Fluo-4 calcium fluorescence, agonist mode; stronger effect = higher value; AID 588627; Q96LB2;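 active = calcium response B-score plate-corrected fluorescence ratio at least 3 library SD, with starting fluorescence B-score inside 5 SD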
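Test system: HEK293 cells stably expressing human MrgX1 receptor; amount: 15,000 cells per well; doses: compound delivered in addition one of three; times: overnight plating before 1 h dye loading; detection: Fluo-4 NW calcium-flux fluorescence, kinetic read; read-out basis: B-scored fluorescence response ratio; controls: positive and negative controls per plate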
RGS4 inh valid: validation of RGS4 inhibitors; shares compounds with RGS4 block; HEK293 M3R/RGS4, carbachol calcium Fluo-4 fluorescence; carbachol added at its EC20; 0 = buffer wells, 100 = carbachol control; calcium response, % at 10 µM; hit rate 65% among 1,700;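 active = duplicate-averaged calcium response above the buffer-only control mean plus 5 SD of those controls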;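 also: integrated fluorescence ratio F max minus min over baseline F0; higher response in RGS4-induced cells means RGS4 inhibition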
RGS4 uninduced: counter-screen for RGS4 inhibitors: effect in non-induced cells; HEK293 M3R non-induced, carbachol calcium Fluo-4; submaximal (EC20) carbachol stimulus; buffer wells 0%, carbachol control wells 100%; hit rate 20% among 1,900; activity (percent), % at 10 µM; shares compounds with RGS4 block; call rule not given here;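 also: RGS4 induction absent so cells express M3R without RGS4; higher means more calcium signal and flags a non-specific hit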
RGS4 inh ctr2: second counter-screen for RGS4 inhibitors: non-induced cells without carbachol; shares compounds with RGS4 block; HEK293 M3R/RGS4 non-induced, Fluo-4 calcium, no carbachol; normalised: buffer wells 0%, carbachol wells 100%; hit rate 22% among 1,900; calcium response (agonist-mode artifact), % at 10 µM; AID 493001;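 active = duplicate-averaged calcium rise in uninduced cells above buffer wells' mean plus 5 SD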
Hits are given with their value; i = inactive; nt = not tested or not shown.

SMILES	RGS4 act	MrgX1 antag	MrgX1 PAM	RGS4 block	MrgX1 ag	RGS4 inh valid	RGS4 uninduced	RGS4 inh ctr2
Cn1cccc1/C=C1/C(=O)NC(=O)N(Cc2ccc(F)cc2)C1=O	i	i	i	i	i	i	i	9.0%
COc1ccc(-n2c(O)c(/C=C3\C=Nc4ccc(Br)cc43)c(=O)[nH]c2=O)c(OC)c1	i	i	i	26	i	55%	i	326%
NC1=C([N+](=O)[O-])C(c2ccc3c(c2)OCO3)c2c(c3ccccc3oc2=O)O1 (centres undefined)	i	i	i	i	i	nt	nt	nt
CCNC(=O)C1OC(n2cnc3c(N)ncnc32)C(O)C1O (centres undefined)	i	i	i	15	30	48%	72%	i
COc1cc(/C=C/[N+](=O)[O-])ccc1O	i	i	i	26.2	i	60.5%	74.5%	i
Cc1cccc(CN2CCCC(C(=O)c3ccc4c(c3)OCO4)C2)n1 (centres undefined)	i	i	i	i	i	nt	nt	nt
O=C(N/N=C/c1c(O)n(CCc2ccccc2)c(=O)[nH]c1=O)c1ccccc1	i	-5.4	i	i	i	i	i	7.5%
CC12CN3CN(C1)CC(C)(C3)C2=NO	i	i	i	5.2	i	i	i	i
O=C1NC(=S)N(c2ccccc2F)C(=O)/C1=C\c1cccs1	i	i	i	9.5	i	34%	i	i
Cc1ccc(Sc2ccc(C=C3C(=O)N(C)C(=O)N(C)C3=O)o2)cc1	i	i	i	i	i	i	i	80%
c1ccc(CN2CCNCC2)nc1	i	i	i	i	i	nt	nt	nt
Cn1cccc1/C=C1/C(=O)NC(=S)N(Cc2ccc(F)cc2)C1=O	i	i	7	7.2	i	i	i	i
CCC1(C(=O)c2ccccc2)C2c3ccccc3OC(=O)C21C(C)=O (centres undefined)	i	i	i	i	i	nt	nt	nt
Cc1cc(C)cc(N2C(=O)NC(=O)/C(=C\c3cccn3-c3ccccc3)C2=O)c1	i	i	i	9.2	i	18.0%	i	15.0%
Cn1c(O)c(C=NCCN2CCN(C(=O)Nc3ccccc3)CC2)c(=O)n(C)c1=O	i	i	i	i	i	nt	nt	nt
Cc1ccc(Cn2ccccc2=N)cc1	i	i	i	i	i	nt	nt	nt
COCCOC(=O)c1c(C)n(C)c2ccc(OC(=O)N(C)C)cc12	i	i	i	i	i	nt	nt	nt
COc1ccc(N2C(=O)/C(=C/C=C/c3ccccc3[N+](=O)[O-])C(=O)NC2=S)cc1	i	nt	nt	i	nt	nt	nt	nt
CCOC(=O)c1ccc2[nH]c(-c3ccc(S(=O)(=O)F)cc3)cc(=O)c2c1	i	i	i	i	i	nt	nt	nt
O=C1NC(=S)NC(=O)C1=Cc1ccc(Br)s1	i	i	i	22	i	78%	i	18%
O=C(N/N=C/c1c(O)n(Cc2ccc(F)cc2)c(=O)[nH]c1=O)c1ccccc1O	i	i	i	i	i	i	i	i
O=C(N/N=C/c1c(O)n(Cc2ccccc2)c(=O)[nH]c1=O)c1ccccc1O	i	i	i	6.9	i	11.5%	i	i
Cc1cccc(-n2c(O)c(/C=C3/C(c4ccccc4)=Nc4ccccc43)c(=O)[nH]c2=O)c1	i	i	i	i	47	nt	i	29%
CN1C(=O)C(=Cc2ccc(N3CCOCC3)o2)C(=O)N(C)C1=O	i	i	i	i	i	nt	nt	nt
O=C(c1ccc(Cl)cc1)C1CCCN(Cc2cccc3ncccc23)C1 (centres undefined)	i	i	i	i	i	nt	nt	nt
SMILES	RGS4 act	MrgX1 antag	MrgX1 PAM	RGS4 block	MrgX1 ag	RGS4 inh valid	RGS4 uninduced	RGS4 inh ctr2
O=C1OC(c2ccc(Br)cc2)=N/C1=C\N1CC2CC(C1)c1cccc(=O)n1C2 (centres undefined)	i	i	i	i	i	nt	nt	nt
O=C1NC(=O)N(Cc2ccccc2)C(=O)/C1=C/C=C/c1ccco1	i	i	i	7.03	30.8	11.0%	i	22.5%
O=P(O)(O)Oc1ccccc1P(=O)(c1ccccc1)c1ccccc1	i	i	i	i	i	nt	nt	nt
OC(c1ccncc1)(c1ccc(F)cc1)c1ccc(F)cc1	i	i	i	i	i	nt	nt	nt
O=C(c1ccc(F)cc1)C(Cc1ccccc1)N1CCCCC1 (centres undefined)	i	i	i	i	i	nt	nt	nt
CCOc1ccc(CC2(CCc3ccncc3)C(=O)NC(=O)NC2=O)cc1	i	i	i	i	i	nt	nt	nt
COc1cccc(C2(O)CCN(Cc3ccncc3)CC2)c1	i	i	i	i	i	nt	nt	nt
O=C(N/N=C/c1c(O)n(CCc2ccccc2)c(=O)[nH]c1=O)c1ccccc1O	i	i	i	i	i	i	i	9.0%
O=C1NC(=S)N(c2ccccc2)C(=O)/C1=C/c1ccco1	i	i	i	i	i	nt	nt	nt
Cc1ccc(N2C(=O)NC(=O)/C(=C/C=C/c3ccco3)C2=O)cc1	i	i	i	i	i	i	i	16%
CCc1cc2c(s1)NC(=O)CN=C2c1cccs1	i	i	i	6	i	24%	31%	i
CN1C(=O)NC(=O)/C(=C/c2ccc([N+](=O)[O-])s2)C1=O	i	i	i	7.2	i	14%	i	i
CCOC(=O)C1CCN(Cc2ccc(Cl)nc2)CC1	i	i	i	5.5	i	9.5%	30%	i
COc1cc2c(cc1OC)C13CCN4CC5=CCOC6CC(=O)N2C1C6C5CC43 (stereo not drawn) (tested in a mixture with another compound)	i	i	i	i	i	nt	nt	nt
CN1C(=O)/C(=C\c2ccc(Br)s2)C(=O)NC1=S	i	i	i	19	i	5.5%	i	i
CCOc1ccc(N2C(=O)/C(=C\c3cccs3)C(=O)NC2=S)cc1	i	i	i	i	i	nt	i	i
O=c1oc2ccccc2c(O)c1[C@H]1c2ccc(O)cc2Oc2c1c(=O)oc1ccccc21	i	i	i	11	i	58%	35%	i
O=C1NC(=O)N(CCc2ccc(F)cc2)C(=O)/C1=C/c1cccs1	i	i	i	i	i	nt	i	i
CSc1ncc(/C=C2/C(=O)NC(=O)N(c3ccc(C)cc3)C2=O)cn1	i	i	i	i	i	nt	nt	nt
